Test [1] in a line: Ratio of Kcat to Km for Beta-lactamase GES-1 E104, G170 mutant. In a few lines:
(§1)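 Purified GES enzymes, released by mild sonication in 20 mM Tris pH 8.0, then Q-Sepharose and S-Sepharose chromatography, >95% pure by SDS-PAGE, in 50 mM KPi pH 7.6. Protein measured by Bradford. β-Lactam substrates hydrolysed at various concentrations, 25°C, in 50 mM NaCl, 50 mM MOPS pH 7.0.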

Test [2] concerns Escherichia coli. Put plainly: Antimicrobial activity against Escherichia coli DH5[alpha] transformed with pAC-ges1 plasmid encoding Beta-lactamase GES-7 K104, G170 mutant by Etest method. The class given is functional.
Test [3] in a line: Activity of Beta-lactamase GES-5 E104, S170 mutant. In outline: as §1
A short description of test [4]: Activity of Beta-lactamase GES-13 K104, N170 mutant. In outline: as §1
Test [5] can be described thus: Activity of Beta-lactamase GES-2 E104, N170 mutant. In outline:
as §1

For test [6], the system named is Escherichia coli. Put plainly: Antimicrobial activity against Escherichia coli DH5[alpha] transformed with pAC-ges1 plasmid encoding Beta-lactamase GES-5 E104, S170 mutant by Etest method. The class given is functional.
Test [7] can be described thus: Ratio of Kcat to Km for Beta-lactamase GES-5 E104, S170 mutant. In a few lines: as §1
Test [8] can be described thus: Activity of Beta-lactamase GES-1 E104, G170 mutant. In a few lines:
as §1

In test [9] the test system is Escherichia coli. Put plainly: Antimicrobial activity against Escherichia coli DH5[alpha] transformed with pAC-ges1 plasmid encoding Beta-lactamase GES-2 E104, N170 mutant by Etest method. The class given is functional.
Test [10] can be described thus: Ratio of Kcat to Km for Beta-lactamase GES-13 K104, N170 mutant. In a few lines:
as §1

Test [11] has as its system Escherichia coli. Put plainly: Antimicrobial activity against Escherichia coli DH5[alpha] by Etest method. Type of test: functional.
Test [12] deals with Escherichia coli. Put plainly: Antimicrobial activity against Escherichia coli DH5[alpha] transformed with pAC-ges1 plasmid encoding Beta-lactamase GES-1 E104, G170 mutant by Etest method. The class given is functional.
The nature of test [13]: Ratio of Kcat to Km for Beta-lactamase GES-2 E104, N170 mutant. In a few lines: as §1
The nature of test [14]: Activity of Beta-lactamase GES-6 K104, S170 mutant. In a few lines:
as §1

Test [15] deals with Escherichia coli. Put plainly: Antimicrobial activity against Escherichia coli DH5[alpha] transformed with pAC-ges1 plasmid encoding Beta-lactamase GES-13 K104, N170 mutant by Etest method. Type of test: functional.
For test [16], the system named is Escherichia coli. Put plainly: Antimicrobial activity against Escherichia coli DH5[alpha] transformed with pAC-ges1 plasmid encoding Beta-lactamase GES-6 K104, S170 mutant by Etest method. The class given is functional.
Test [17] is described as follows: Ratio of Kcat to Km for Beta-lactamase GES-6 K104, S170 mutant. In a few lines:
as §1

The nature of test [18]: Inhibition of Beta-lactamase GES-1 E104, G170 mutant preincubated for 5 mins before substrate addition using cephalothin substrate by spectrophotometry.
A short description of test [19]: Inhibition of Beta-lactamase GES-5 E104, S170 mutant preincubated for 5 mins before substrate addition using cephalothin substrate by spectrophotometry.
Test [20] in a line: Inhibition of Beta-lactamase GES-13 K104, N170 mutant preincubated for 5 mins before substrate addition using cephalothin substrate by spectrophotometry.
Test [21] can be described thus: Inhibition of Beta-lactamase GES-2 E104, N170 mutant preincubated for 5 mins before substrate addition using cephalothin substrate by spectrophotometry.
Test [22] is described as follows: Inhibition of Beta-lactamase GES-7 K104, G170 mutant preincubated for 5 mins before substrate addition using cephalothin substrate by spectrophotometry.
The nature of test [23]: Inhibition of Beta-lactamase GES-6 K104, S170 mutant preincubated for 5 mins before substrate addition using cephalothin substrate by spectrophotometry.
The nature of test [24]: Ratio of Kcat to Km for Beta-lactamase GES-7 K104, G170 mutant. In a few lines: as §1
Test [25] is described as follows: Activity of Beta-lactamase GES-7 K104, G170 mutant. In a few lines: as §1

The structures appear in SMILES notation. In brackets after ≈: the same amount, converted by molar mass. Some results are limits rather than exact numbers.

The values that follow come from ChEMBL document CHEMBL1687781, “Comparative biochemical and computational study of the role of naturally occurring mutations at Ambler positions 104 and 170 in GES β-lactamases” (Antimicrob Agents Chemother, 2010).

For `C[C@@H](O)[C@H]1C(=O)N2C(C(=O)O)=C(SCCNC=N)C[C@H]12` [IMIPENEM ANHYDROUS], the kcat/Km in test [1] came out at 5000 M⁻¹ s⁻¹; in test [7], 260000 M⁻¹ s⁻¹; in [10], 3000 M⁻¹ s⁻¹; in test [13], 20000 M⁻¹ s⁻¹; in test [17], 42000 M⁻¹ s⁻¹. The MIC worked out at 0.125 µg/mL (≈ 0.418 µM) in test [2]; 1.5 µg/mL (≈ 5.01 µM) in test [6]; 0.5 µg/mL (≈ 1.67 µM) in [9]; 0.064 µg/mL (≈ 0.214 µM) in test [11]; 0.25 µg/mL (≈ 0.835 µM) in test [12]; 0.25 µg/mL (≈ 0.835 µM) in [15]. In [16], this molecule came in with an MIC of 0.5 µg/mL (≈ 1.67 µM). Further, the Michaelis-Menten constant (Km) in [3] stood at 1.27 µM; in test [4], 3.1 µM; in test [5], 0.87 µM; in test [8], 1.2 µM; in test [14] it was 3.92 µM. In addition, the catalytic constant (kcat) in [3] amounted to 0.332 s⁻¹; in test [4], 0.009 s⁻¹; in test [5] it was 0.016 s⁻¹; in [8], 0.006 s⁻¹; in [14], 0.166 s⁻¹.
In the case of `O=C(O)[C@H]1/C(=C/CO)O[C@@H]2CC(=O)N21` [CLAVULANIC ACID], the IC50 in test [18] is 0.1 µM; in [19], 0.5 µM; in test [20], 0.09 µM; in test [21], 0.08 µM; in [22] it was 0.8 µM; in test [23], 1.7 µM.
Turning to `CC(C)(O/N=C(\C(=O)N[C@@H]1C(=O)N2C(C(=O)[O-])=C(C[n+]3ccccc3)CS[C@H]12)c1csc(N)n1)C(=O)O` [CEFTAZIDIME], the catalytic efficiency (kcat/Km) in [1] is 77000 M⁻¹ s⁻¹; in [24], 1.9e+06 M⁻¹ s⁻¹; in [7], 2000 M⁻¹ s⁻¹; in test [10], 130000 M⁻¹ s⁻¹; in test [13] it was 2000 M⁻¹ s⁻¹; in test [17], 63000 M⁻¹ s⁻¹. The MIC in test [2] is greater than 256 µg/mL; in test [6], 0.75 µg/mL (≈ 1.37 µM); in test [9], 0.5 µg/mL (≈ 0.915 µM); in [11], 0.12 µg/mL (≈ 0.22 µM); in [12] it was 8 µg/mL (≈ 14.6 µM); in test [15], 32 µg/mL (≈ 58.5 µM). For the same molecule, the MIC in [16] was 4 µg/mL (≈ 7.32 µM). The Michaelis constant (Km) in test [3] is 135 µM; in test [4] it was 229 µM; in [5], 98.2 µM; in [8], 137 µM; in [14], 149 µM; in test [25], 69.2 µM. The kcat in test [3] is 0.24 s⁻¹; in [4], 30.4 s⁻¹; in test [5], 0.21 s⁻¹; in [8] it was 10.5 s⁻¹; in test [14] it was 9.3 s⁻¹; in test [25], 132 s⁻¹.
As to `C[C@@H](O)[C@H]1C(=O)N2C(C(=O)O)=C(S[C@@H]3CN[C@H](C(=O)N(C)C)C3)[C@H](C)[C@H]12` [MEROPENEM], the minimum inhibitory concentration (MIC) in [2] was determined as 0.016 µg/mL (≈ 0.0417 µM); in test [6], 0.094 µg/mL (≈ 0.245 µM); in test [9], 0.032 µg/mL (≈ 0.0834 µM); in [11] it was 0.008 µg/mL (≈ 0.0209 µM); in test [12], 0.016 µg/mL (≈ 0.0417 µM); in test [15] it was 0.023 µg/mL (≈ 0.06 µM). This molecule yielded an MIC in [16] of 0.047 µg/mL (≈ 0.123 µM).
In the case of `C[C@]1(Cn2ccnn2)[C@H](C(=O)O)N2C(=O)C[C@H]2S1(=O)=O` [TAZOBACTAM], the IC50 in [18] was determined as 0.03 µM; in test [19], 0.5 µM; in test [20], 0.04 µM; in test [21], 0.03 µM; in [22], 0.06 µM; in [23], 0.5 µM.
In the case of `C[C@H]1[C@H](NC(=O)/C(=N\OC(C)(C)C(=O)O)c2csc(N)n2)C(=O)N1S(=O)(=O)O` [AZTREONAM], the MIC in test [2] is 2 µg/mL (≈ 4.59 µM); in [6] it was 0.032 µg/mL (≈ 0.0735 µM); in test [9], 0.032 µg/mL (≈ 0.0735 µM); in [12], 0.094 µg/mL (≈ 0.216 µM); in [15], 2 µg/mL (≈ 4.59 µM); in test [16], 0.094 µg/mL (≈ 0.216 µM). Besides, the specificity constant (kcat/Km) was 190000 M⁻¹ s⁻¹ in test [24] and 90000 M⁻¹ s⁻¹ in test [10]. Moreover, the results for the Km in [4] and in test [25] were 405 µM and 241 µM, respectively. Besides, the kcat in test [4] was determined as 35.6 s⁻¹; in test [25], 45.5 s⁻¹.

The term kcat/Km denotes the turnover number divided by the Michaelis constant. The term MIC denotes the least concentration at which growth counts as inhibited. Low values mean a more susceptible organism, high ones a less susceptible organism. As a reminder, the Km is the substrate concentration at which the rate is half of its maximum. The term kcat denotes the maximal rate divided by the concentration of active sites. The term IC50 denotes the concentration that gives 50% inhibition.
